The list is not random: actives were taken first. Their share in the collection is about 1.6%.
PLC-beta3 inh – inhibitors of human phospholipase C beta3; AID 720704; Purified PLC-beta3, fluorogenic substrate, fluorescence; inhibition, % at 12.2 µM; Q01970; 370,000 compounds, 0.18% hits; in the data active = inhibition above about 11%;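 also: 0% = median of compound wells on plate and 100% = full blocker control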
PLCg1 inh – PLC-gamma1 (human) inhibition, primary screen; purified PLC-gamma1, fluorogenic substrate, fluorescence; inhibition, % at 12.2 µM; 370,000 compounds, 0.84% hits; in the data active = inhibition above about 9.5%
HGIII-sPLA2 inh – Inhibits HGIII-sPLA2 liposome hydrolysis, primary screen. QFRET BODIPY PC-A2 liposome hydrolysis, fluorescence. inhibition, % at 12.2 µM. 370,000 compounds, 0.56% hits;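 active = inhibition above mean plus 3 SD of compounds lying within the high and low control bounds, cut at about 19% in these data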;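 also: 0% = median of test compound wells and 100% = no enzyme DMSO wells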
proCasp7 act – counter-screen for procaspase-3 activators: activators of human procaspase-7; P55210; 330,000 compounds, 0.093% hits; recombinant procaspase-7, Ac-DEVD-pNA absorbance 405 nm; D23A/D198A/D206A triple mutant, cannot self-cleave; scale: DMSO 0, 5 µM enzyme 100; activation, % at 8.5 µM;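 active = percent activation above the screen-wide mean plus 3 SD, cut at about 25% in these data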
Target sequence (P55210 whole entry D23A/D198A/D206A): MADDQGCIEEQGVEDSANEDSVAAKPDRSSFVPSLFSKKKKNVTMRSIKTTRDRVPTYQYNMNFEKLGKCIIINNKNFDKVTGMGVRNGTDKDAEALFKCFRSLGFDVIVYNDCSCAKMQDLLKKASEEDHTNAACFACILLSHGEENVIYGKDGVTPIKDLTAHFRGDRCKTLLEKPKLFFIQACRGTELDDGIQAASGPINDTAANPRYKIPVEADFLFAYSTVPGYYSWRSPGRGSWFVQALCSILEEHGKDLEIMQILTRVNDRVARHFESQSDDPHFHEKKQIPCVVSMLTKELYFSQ
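Assay system: Uncleavable procaspase-7 mutant enzyme | Input: 2 µM procaspase-7 mutant as dispensed | Timing: 1 h compound preincubation, 2 h substrate cleavage, 25 °C | Repeats: One well per compound | Control set: DMSO wells as 0%, DMSO with 5 µM added PC-7 as 100% | Technique: Epi-absorbance of released pNA at 405 nm, two timepoints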
procasp3 activ – activates human procaspase-3. P42574. recombinant procaspase-3 D3A, Ac-DEVD-pNA absorbance 405 nm. activation, % at 8.5 µM. 330,000 compounds, 0.11% hits;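 active = activation above the mean of all tested compounds plus 3 SD, cut at about 21% in these data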;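 also: 0% = DMSO alone and 100% = DMSO wells spiked with extra 5 µM PC-3 D3A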
Target sequence (P42574 whole entry D9A/D28A/D175A): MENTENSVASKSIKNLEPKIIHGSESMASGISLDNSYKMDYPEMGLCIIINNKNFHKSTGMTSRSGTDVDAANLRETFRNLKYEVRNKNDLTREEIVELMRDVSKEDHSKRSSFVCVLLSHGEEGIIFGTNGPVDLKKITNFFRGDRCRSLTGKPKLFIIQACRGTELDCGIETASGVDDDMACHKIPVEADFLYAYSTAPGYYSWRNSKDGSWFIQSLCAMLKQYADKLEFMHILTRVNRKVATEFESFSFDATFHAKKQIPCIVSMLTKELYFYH
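Test system: Procaspase-3 D3A mutant; medium: Zinc-free HEPES/NaCl buffer with 0.01% Triton X-100 at pH 7.4; reagent: DEVD-pNA substrate; doses: one concentration, 8.5 µM nominal, 0.8% DMSO; times: 1 h preincubation plus 2 h reaction at 25 °C; signal: Epi-absorbance at 405 nm of released p-nitroaniline, 0 and 120 min; replicates: singlicate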
PC3 dual counter – activates human procaspase-3, dual activator counter-screen; shares compounds with proCasp7 act; recombinant PC-3 D3A, Ac-DEVD-pNA absorbance 405 nm; aspartates 9, 28, 175 changed to alanine; 100% = enzyme control; activation, % at 8.5 µM; 290 tested, under 10 active; AID 493114;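 active = mean percent activation across triplicates above a set limit taken from the earlier primary procaspase-3 screen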;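 also: 0% = DMSO wells and 100% = DMSO wells with 5 µM added PC-3 D3A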
Procasp7 act – activates human procaspase-7, confirming dual procaspase activators | activation, % at 8.5 µM | 290 tested, under 10 active | AID 493115 | recombinant procaspase-7, Ac-DEVD-pNA absorbance 405 nm; D23A/D198A/D206A mutant that cannot self-cleave | shares compounds with proCasp7 act;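 active = mean activation above a set limit carried over from the earlier primary screen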;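 also: 0% = DMSO only and 100% = DMSO with added 5 µM PC-7 enzyme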
Starred values were filed as active, the others as inactive.

Screening O=C(Cc1ccc(Cl)cc1)Nc1cccnc1Cl returned PLC-beta3 inh 3, PLCg1 inh -1 and HGIII-sPLA2 inh -4.
COc1ccc(C)cc1NC(=O)CCNS(=O)(=O)c1cccc(C(F)(F)F)c1 was read as PLC-beta3 inh -4, PLCg1 inh 6, HGIII-sPLA2 inh -6, proCasp7 act 1 and procasp3 activ 0.
CN(CC(=O)Nc1cccc(F)c1)C(=O)c1cc(=O)[nH]c2ccccc12 was read as PLC-beta3 inh -35, PLCg1 inh -30, HGIII-sPLA2 inh 4, proCasp7 act 3 and procasp3 activ 5.
Fc1ccc(C2=NN(c3ccccc3)C(c3ccco3)C2)cc1 (stereo unspecified) was read as PLC-beta3 inh inactive, PLCg1 inh inactive, HGIII-sPLA2 inh 2, proCasp7 act 44*, procasp3 activ 32*, PC3 dual counter -29 and Procasp7 act -34.
For CC(=O)Nc1ccc(C2=NN(c3ccccc3)C(c3ccccc3)C2)cc1 (stereo unspecified) the results were PLC-beta3 inh inactive, PLCg1 inh -409, HGIII-sPLA2 inh -2, proCasp7 act 46*, procasp3 activ 218*, PC3 dual counter -28 and Procasp7 act -36.
CCc1ccc(C(=O)NNC(=O)CN2C(=O)NC3(CCCC3)C2=O)cc1 was read as PLC-beta3 inh -2, PLCg1 inh -1, HGIII-sPLA2 inh -7, proCasp7 act 0 and procasp3 activ 0.
CC(C)OC(=O)c1sc2nc(-c3ccccc3)ccc2c1N was read as PLC-beta3 inh inactive, PLCg1 inh -446, HGIII-sPLA2 inh 1, proCasp7 act 34*, procasp3 activ 8, PC3 dual counter -28 and Procasp7 act -35.
Screening C=CCc1c(O)c(CC)cc2c(C)cc(=O)oc12 returned PLC-beta3 inh inactive, PLCg1 inh inactive, HGIII-sPLA2 inh 0, proCasp7 act 28*, procasp3 activ 25*, PC3 dual counter -29 and Procasp7 act -34.
`CSc1ccc(CNC(=O)C2CCC(=O)N(Cc3cccc(F)c3)C2)cc1` (stereo unspecified) gave PLC-beta3 inh -4, PLCg1 inh -2 and HGIII-sPLA2 inh 0.
CCOc1cc(OCC)cc(C(=O)N2CCC[C@H]2C(=O)N2CCC[C@H]2C(=O)NCc2cccc(OC)c2)c1 was read as PLC-beta3 inh 2, PLCg1 inh 1 and HGIII-sPLA2 inh -1.
Brc1csc(C=Nc2ccc3c(c2)OCCOCCOCCOCCO3)c1 was read as PLC-beta3 inh -13, PLCg1 inh -11, HGIII-sPLA2 inh 14, proCasp7 act -5 and procasp3 activ -9.
CC(=O)OCC(=O)C1(O)CCC2C3CCC4CC(O)CCC4(C)C3C(=O)CC21C (stereo unspecified) was read as PLC-beta3 inh 3, PLCg1 inh 4 and HGIII-sPLA2 inh -6.
`COCc1nnc(NC(=O)CCSc2ccccc2)s1` gave PLC-beta3 inh 1, PLCg1 inh -2, HGIII-sPLA2 inh -5, proCasp7 act 27*, procasp3 activ 1, PC3 dual counter 4 and Procasp7 act 0.
Screening Cc1cc(CNC[C@H]2O[C@@H](n3ccc(N)nc3=O)[C@H](O)[C@@H]2O)no1 returned PLC-beta3 inh -2, PLCg1 inh -1 and HGIII-sPLA2 inh 12.
For COC(=O)C1C(O)=C(C=Nc2ccc(N)cc2)C(=O)CC1(C)C (stereo unspecified) the results were PLC-beta3 inh -1, PLCg1 inh 2, HGIII-sPLA2 inh 1, proCasp7 act 36*, procasp3 activ 11, PC3 dual counter 3 and Procasp7 act 0.
Screening COc1cc2c(cc1OC)C(C)N(C(=O)c1cc3c(s1)-c1ccccc1OC3)CC2 (stereo unspecified) returned PLC-beta3 inh inactive, PLCg1 inh -446, HGIII-sPLA2 inh -5, proCasp7 act 37*, procasp3 activ 26*, PC3 dual counter 13 and Procasp7 act 11.
For Cc1c(CC(=O)N2CCN(C(=O)C3COc4ccccc4O3)CC2)c(=O)oc2c(C)c(O)ccc12 (stereo unspecified) the results were PLC-beta3 inh inactive, PLCg1 inh inactive, HGIII-sPLA2 inh -14, proCasp7 act 26*, procasp3 activ 27*, PC3 dual counter -29 and Procasp7 act -35.
`O=C1c2cccnc2C(=O)N1Cc1ccccc1` gave PLC-beta3 inh 5, PLCg1 inh 4, HGIII-sPLA2 inh 5, proCasp7 act 6 and procasp3 activ 4.
`CCCC(CCC)C(=O)Oc1cc(C)[nH]c(=O)c1[N+](=O)[O-]` gave PLC-beta3 inh 1, PLCg1 inh 3, HGIII-sPLA2 inh -1, proCasp7 act -2 and procasp3 activ 1.
For Cc1c(CCC(=O)NCCCN2CCCC2=O)c(=O)oc2c(C)c(O)ccc12 the results were PLC-beta3 inh inactive, PLCg1 inh inactive, HGIII-sPLA2 inh 6, proCasp7 act 26*, procasp3 activ 28*, PC3 dual counter -30 and Procasp7 act -36.
CCOC(=O)c1cc(-c2ccc3c(c2)OCCO3)nc2c1c(C)nn2CCC#N was read as PLC-beta3 inh -408, PLCg1 inh -328, HGIII-sPLA2 inh -8, proCasp7 act 54*, procasp3 activ 25*, PC3 dual counter -29 and Procasp7 act -35.
Screening CC(NCc1ccccc1)c1ccccc1O (stereo unspecified) returned PLC-beta3 inh -9, PLCg1 inh -1, HGIII-sPLA2 inh -1, proCasp7 act 28*, procasp3 activ 1, PC3 dual counter 2 and Procasp7 act 1.
Screening CCN(CC)c1ccc(/C=N/NC(=S)NCc2ccc(OC)cc2)cc1 returned PLC-beta3 inh -133, PLCg1 inh -112, HGIII-sPLA2 inh 14, proCasp7 act 37*, procasp3 activ 44*, PC3 dual counter -30 and Procasp7 act -30.
`CCCNC(=O)C1(C)CCN(Cc2ccc(OCc3ccccc3)cc2)C1` (stereo unspecified) gave PLC-beta3 inh -3, PLCg1 inh 2 and HGIII-sPLA2 inh 7.
`c1ccc(Cn2c(-c3ccco3)nc3nc4ccccc4nc32)cc1` gave PLC-beta3 inh -380, PLCg1 inh -318, HGIII-sPLA2 inh -1, proCasp7 act 46*, procasp3 activ 12, PC3 dual counter -31 and Procasp7 act -36.

High-throughput results deposited in PubChem BioAssay by The Scripps Research Institute Molecular Screening Center.
